The list is not random: actives were taken first. Their share in the collection is about 2.3%.
OXTR potentiate: potentiators of human oxytocin receptor; 320,000 compounds, 0.061% hits; activation, % at 3 µM; CHO-OTR cells, Fluo-8 calcium fluorescence, potentiator mode; 0% = oxytocin EC15, 100% = EC100; P30559;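 active means activation above that plate's cutoff, the mean activation of tested compounds plus 3 SD, cut at about 6.6% in these data, passing the limit was not always enough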
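System: human OTR in CHO cells / Also added: sub-maximal oxytocin, roughly EC15 / Control set: EC15 oxytocin low, 75 nM oxytocin high / Schedule: 6 min compound pre-incubation at room temperature, 100 s kinetic read / Compound: single-point 3.0 µM / Replication: singlicate / Technique: Fluo-8 calcium dye fluorescence / Read-out basis: % activation of max/min ratio relative to oxytocin controls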
V1R ag counter: activates human V1a receptor in oxytocin agonist counter-screen | P37288 | CHO-V1R cells, Fluo-8 calcium fluorescence, agonist mode; 0% DMSO, 100% 3 nM vasopressin | activation, % at 3 µM | 320,000 compounds, 0.25% hits | AID 2797;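 active means activation above the mean activation of all tested compounds plus 3 SD, per screening run, cut at about 20% in these data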;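 further: signal is peak over basal fluorescence ratio across a 100 second FLIPR read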
Target sequence (P37288 whole entry, looked up): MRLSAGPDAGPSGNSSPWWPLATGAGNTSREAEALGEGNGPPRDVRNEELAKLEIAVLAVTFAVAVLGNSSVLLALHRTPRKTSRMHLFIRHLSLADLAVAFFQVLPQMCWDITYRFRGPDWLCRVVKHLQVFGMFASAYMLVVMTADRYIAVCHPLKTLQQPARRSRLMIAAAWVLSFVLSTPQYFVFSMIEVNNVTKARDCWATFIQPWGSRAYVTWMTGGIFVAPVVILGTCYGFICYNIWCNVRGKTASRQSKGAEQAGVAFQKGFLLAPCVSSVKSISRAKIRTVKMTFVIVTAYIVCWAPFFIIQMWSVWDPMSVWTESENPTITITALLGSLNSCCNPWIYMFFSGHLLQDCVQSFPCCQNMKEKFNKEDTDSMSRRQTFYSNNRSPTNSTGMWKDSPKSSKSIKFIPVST
TAAR1 ag: agonists of human TAAR1 | Q96RJ0 | CHO RD-HGA16 TAAR1, Fluo-8 calcium fluorescence; vehicle wells 0%, saturating PEA agonist 100% | activation, % at 3 µM | 360,000 compounds, 0.99% hits | AID 624467;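 active means activation above the mean activation of all test compounds in the run plus 3 SD, cut at about 38% in these data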
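Signal – calcium-sensitive Fluo-8 signal, excitation 470-495, emission 515-575 nm · System – RD-HGA16 (CHO) cells co-expressing Gα16 and hTAAR1 · Incubation – 17-24 h seeding, 75 min 37 °C dye, 30 min RT · Compound dosing – 3 µM single concentration · Repeats – no replicates (n 1)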
TAAR1 antagonist: antagonists of human TAAR1; CHO RD-HGA16 TAAR1, Fluo-8 calcium fluorescence, antagonist; inhibition, % at 3 µM; 360,000 compounds, 1.5% hits; AID 624466;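 active means inhibition above a per-plate cutoff, the mean inhibition of test compounds on that plate plus 3 SD, cut at about 49% in these data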
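Assay system: CHO-derived RD-HGA16 cells stably expressing human TAAR1 plus Gα16. Timing: 140 s kinetic read after compound, 140 s after agonist. Technique: kinetic Fluo-8 calcium fluorescence measurement. Measure: % inhibition of agonist calcium response.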
OXTR ag: human OXTR agonism; P30559; CHO-OTR cells, Fluo-8 calcium fluorescence; normalized: DMSO 0%, oxytocin 100%; activation, % at 3 µM; 320,000 compounds, 0.32% hits;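 active means activation above the mean of all tested compounds plus 3 SD, cutoff set per screening run, cut at about 20% in these data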;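 further: peak over basal fluorescence ratio from a 100 s FLIPR kinetic read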
Hits are given with their value; ! = not confirmed by another sample.

For Clc1ccc(COC(Cn2ccnc2)c2ccc(Cl)cc2Cl)c(Cl)c1 (centres undefined) the results were OXTR potentiate inactive, V1R ag counter inactive, TAAR1 ag inactive, TAAR1 antagonist 53! and OXTR ag inactive.
`CCN(CC)c1ccc(/C=C2\C(=O)NC(=S)N(C)C2=O)o1` gave OXTR potentiate inactive, V1R ag counter 23, TAAR1 ag inactive, TAAR1 antagonist inactive and OXTR ag 22.
O=P(Nc1ccccc1)(Nc1ccccc1)Oc1ccc(Cl)cc1 was read as OXTR potentiate inactive, V1R ag counter inactive and OXTR ag inactive.
COC(=O)C1=C(c2cccc(C#N)c2)C[C@@H]2CC[C@H]1N2C(=O)N1CCCCC1 was read as OXTR potentiate inactive, V1R ag counter inactive, TAAR1 ag inactive, TAAR1 antagonist inactive and OXTR ag inactive.
For COC(=O)C(O)(c1ccc(NC(=S)NC(=O)c2ccc(Cl)cc2Cl)cc1)C(F)(F)F (centres undefined) the results were OXTR potentiate inactive, V1R ag counter inactive, TAAR1 ag 48, TAAR1 antagonist 54 and OXTR ag inactive.
Cc1cccc(N2C(=O)NC(=O)/C(=C\c3cnc(-c4ccccc4)nc3)C2=O)c1 was read as OXTR potentiate inactive, V1R ag counter inactive, TAAR1 ag inactive, TAAR1 antagonist inactive and OXTR ag inactive.
`N#Cc1ncc(N=Cc2ccc(N(CCCl)CCCl)cc2)s1` gave TAAR1 ag inactive and TAAR1 antagonist inactive.
For COc1ccccc1CCNCc1cccc(C(F)(F)F)c1 the results were OXTR potentiate inactive, V1R ag counter inactive, TAAR1 ag inactive, TAAR1 antagonist inactive and OXTR ag inactive.
`C[C@]12C[C@H](O)[C@@H](O)C[C@@H]1CC[C@@H]1[C@@H]2CC[C@]2(C)C(=O)CC[C@@H]12` gave TAAR1 ag inactive and TAAR1 antagonist 51.
For C[C@]12CCC3C(CC[C@H]4C[C@@H](O)CC[C@]34C)C1C[C@@H](Br)[C@@H]2O (some centres undefined) the results were OXTR potentiate inactive, V1R ag counter inactive, TAAR1 ag inactive, TAAR1 antagonist inactive and OXTR ag inactive.
`CC1CCN(CC(=O)c2ccc3c(c2)OCCO3)CC1` gave OXTR potentiate inactive, V1R ag counter inactive, TAAR1 ag inactive, TAAR1 antagonist inactive and OXTR ag inactive.
CCC12CCN(CC3(O)CC3)C(Cc3ccc(O)cc31)C2(C)C (centres undefined) was read as TAAR1 ag inactive and TAAR1 antagonist inactive.
CCOc1cccc(CNCCc2c(C)[nH]c3ccc(OC(F)(F)F)cc23)c1O was read as OXTR potentiate inactive, V1R ag counter 29, TAAR1 ag 55, TAAR1 antagonist 49 and OXTR ag 39.
Screening Cc1ccc(NP(=O)(Oc2ccccc2F)Oc2ccccc2F)cc1C returned OXTR potentiate inactive, V1R ag counter inactive, TAAR1 ag inactive, TAAR1 antagonist inactive and OXTR ag inactive.
For COC(=O)C1=C(c2ccccc2OCc2ccccc2)C[C@@H]2CC[C@H]1N2C(=O)NCc1ccc(OC)c(OC)c1 the results were OXTR potentiate inactive, V1R ag counter inactive, TAAR1 ag inactive, TAAR1 antagonist inactive and OXTR ag inactive.
Screening COc1ccc2[nH]c(C)c(CCNCc3cccnc3)c2c1 returned OXTR potentiate inactive, V1R ag counter inactive, TAAR1 ag inactive, TAAR1 antagonist inactive and OXTR ag inactive.
`Cc1[nH]c2ccc(OC(F)(F)F)cc2c1CCNCc1ccc(Cl)cc1` gave TAAR1 ag 38 and TAAR1 antagonist inactive.
`COC(=O)C1=C(c2ccc(OC(F)(F)F)cc2)C[C@@H]2CC[C@H]1N2C(=O)NC1CCCCC1` gave OXTR potentiate inactive, V1R ag counter inactive, TAAR1 ag inactive, TAAR1 antagonist inactive and OXTR ag inactive.
`CC1CCCN(CC(=O)c2ccc(Cl)c(Cl)c2)C1` (centres undefined) gave OXTR potentiate inactive, V1R ag counter inactive, TAAR1 ag 42, TAAR1 antagonist inactive and OXTR ag inactive.
CCN1/C(=C\C=C\C2=[N+](CC)c3ccccc3C2(C)C)C(C)(C)c2ccccc21 was read as OXTR potentiate inactive, V1R ag counter 459 and OXTR ag 443.
Cc1ccc(S(=O)(=O)NP(=O)(Oc2ccccc2)Oc2ccccc2)cc1 was read as OXTR potentiate inactive, V1R ag counter inactive, TAAR1 ag inactive, TAAR1 antagonist inactive and OXTR ag inactive.
`Cc1ccc(C)c(NP(=O)(Oc2ccccc2)Oc2ccccc2)c1` gave OXTR potentiate inactive, V1R ag counter inactive, TAAR1 ag inactive, TAAR1 antagonist 80 and OXTR ag inactive.
Cc1cccc(NP(=O)(Oc2ccccc2F)Oc2ccccc2F)c1 was read as OXTR potentiate inactive, V1R ag counter inactive, TAAR1 ag inactive, TAAR1 antagonist 53 and OXTR ag inactive.
CCOCCCn1c(N)c(C(=O)Nc2sc3c(c2C(=O)OC)CCCC3)c2nc3ccccc3nc21 was read as OXTR potentiate inactive, V1R ag counter inactive, TAAR1 ag inactive, TAAR1 antagonist 64 and OXTR ag inactive.
COc1ccccc1OP(=O)(Nc1cccnc1)Oc1ccccc1OC was read as OXTR potentiate inactive, V1R ag counter inactive, TAAR1 ag inactive, TAAR1 antagonist 60 and OXTR ag inactive.
Screening COC(=O)C1=C(c2cccc3c2S(=O)(=O)c2ccccc2-3)C[C@@H]2CC[C@H]1N2C(=O)N1CCc2cc(OC)c(OC)cc2C1 returned OXTR potentiate inactive, V1R ag counter inactive, TAAR1 ag inactive, TAAR1 antagonist 51 and OXTR ag inactive.
COC(=O)C(O)(c1ccc(NC(=S)NC(=O)c2ccc(Cl)cc2Cl)c(C)c1)C(F)(F)F (centres undefined) was read as OXTR potentiate inactive, V1R ag counter 22, TAAR1 ag inactive, TAAR1 antagonist 72 and OXTR ag 29.
CCCCc1nc(N2CCNCC2)c(C#N)c2c1CSC(C)(C)C2 was read as OXTR potentiate inactive, V1R ag counter inactive, TAAR1 ag 40, TAAR1 antagonist inactive and OXTR ag inactive.
For Cc1nn(CC(C)C)c(Cl)c1C(=O)NC1CCCCC1 the results were TAAR1 ag inactive and TAAR1 antagonist inactive.
Cc1cc(C)cc(N2C(=O)NC(=O)/C(=C\c3cccn3-c3ccccc3)C2=O)c1 was read as OXTR potentiate inactive, V1R ag counter inactive, TAAR1 ag 43, TAAR1 antagonist inactive and OXTR ag inactive.
For CCOC(=O)C1CCCN(c2ccc([N+](=O)[O-])c3nonc23)C1 (centres undefined) the results were TAAR1 ag 225 and TAAR1 antagonist 71.
O=C(O)C1CC2(Cl)C(Cl)=C(Cl)C1(Cl)C2(Cl)Cl (centres undefined) was read as TAAR1 ag inactive and TAAR1 antagonist inactive.
